# Screening data as filed in PubChem.
# A selection: hits, their analogues and other compounds. The true share with any hit is near 2.3%.
# TRPC4 PAM: TRPC4 (mouse) allosteric potentiation; Q9QUQ5; B-score at 10 µM; AID 2227; HEK293 TRPC4beta/mu-opioid, DAMGO EC20, Fluo-4 Ca2+ flux; active compounds read high; hit rate 0.42% among 310,000;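 active means B-score of calcium response area above 5 SD of library B-scores, with initial fluorescence ratio within 5 SD of library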;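 further: B-score of integrated fluorescence ratio over time as area under calcium response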
# Target sequence (Q9QUQ5 whole entry, looked up): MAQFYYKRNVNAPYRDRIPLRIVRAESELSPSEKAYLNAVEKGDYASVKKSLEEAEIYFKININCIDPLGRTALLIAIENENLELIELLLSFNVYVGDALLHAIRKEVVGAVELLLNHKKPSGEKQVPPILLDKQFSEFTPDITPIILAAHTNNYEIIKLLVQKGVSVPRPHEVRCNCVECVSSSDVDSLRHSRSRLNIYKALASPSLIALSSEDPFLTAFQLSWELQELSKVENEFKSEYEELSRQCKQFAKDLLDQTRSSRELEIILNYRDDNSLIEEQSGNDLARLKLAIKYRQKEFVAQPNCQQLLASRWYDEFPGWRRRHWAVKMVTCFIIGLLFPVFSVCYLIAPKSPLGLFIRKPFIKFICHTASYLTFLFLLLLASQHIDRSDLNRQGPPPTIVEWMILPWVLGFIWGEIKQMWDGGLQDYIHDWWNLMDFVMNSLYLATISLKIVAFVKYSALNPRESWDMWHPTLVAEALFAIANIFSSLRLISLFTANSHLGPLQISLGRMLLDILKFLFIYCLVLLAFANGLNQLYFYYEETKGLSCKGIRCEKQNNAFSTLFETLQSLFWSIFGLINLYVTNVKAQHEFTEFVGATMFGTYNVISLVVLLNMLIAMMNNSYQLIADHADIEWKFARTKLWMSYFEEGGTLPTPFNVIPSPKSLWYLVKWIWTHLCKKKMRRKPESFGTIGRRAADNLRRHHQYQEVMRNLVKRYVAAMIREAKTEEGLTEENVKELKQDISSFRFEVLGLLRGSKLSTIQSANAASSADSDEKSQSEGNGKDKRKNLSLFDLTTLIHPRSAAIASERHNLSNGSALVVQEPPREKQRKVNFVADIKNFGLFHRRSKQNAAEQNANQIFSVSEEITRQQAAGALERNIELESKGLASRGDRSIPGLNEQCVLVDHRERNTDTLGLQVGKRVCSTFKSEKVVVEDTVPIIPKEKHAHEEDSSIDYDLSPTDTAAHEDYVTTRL
# TRPC4 agonist: opens the mouse TRPC4 cation channel. Q9QUQ5. HEK293 TRPC4beta/mu-opioid, Fluo4 calcium fluorescence; active compounds read high. B-score at 10 µM. hit rate 0.49% among 310,000;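 active means B-score above 5 SD of library B-scores, and initial fluorescence ratio not above library mean plus 5 SD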;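 further: positive B-score marks a calcium rise read as TRPC4 activation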
#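 Test system: HEK293 cells stably co-expressing mouse TRPC4beta and mu-opioid receptor | Schedule: Fluo4 dye loading 45 min at room temperature, 110 s recording | Measured by: Kinetic Fluo4 calcium fluorescence, 5 s baseline at 1 Hz | Evaluation: B score of integrated ratio | Controls: Buffer (low) and maximal DAMGO (high)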
# TRPC4 block: TRPC4 (mouse) channel inhibition | HEK293 TRPC4beta/mu-opioid, DAMGO-evoked Fluo4 calcium flux; active compounds read low | B-score at 10 µM | hit rate 0.39% among 300,000 | Q9QUQ5 | AID 2247;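 active means B-score over 3 SD under the library average, no early fluorescence shift, positive overall ratio signal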
#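 Signal: kinetic Fluo4 fluorescence imaging of calcium influx. Material: stable TRPC4beta/mu-opioid receptor HEK293 cells. Probe or stimulus: DAMGO in two steps, submaximal then maximal.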
# TRPC6 inhibitor: inhibitors of mouse TRPC6 channel; Q61143; HEK293-TRPC6, membrane potential dye, ACh-evoked depolarization; active compounds read low; B-score at 10 µM; hit rate 1.1% among 310,000;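 active means B-score under library mean minus 3 SD, initial fluorescence not abnormally high, positive integrated signal ratio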;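 further: B-score derived from integrated fluorescence ratio over the kinetic read; more negative B-score means stronger inhibition of depolarization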
# TRPC6 act: mouse TRPC6 channel activation; HEK293-TRPC6 membrane potential dye fluorescence; active compounds read high; B-score at 10 µM; hit rate 0.13% among 310,000; AID 2550;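 active means B-score of the integrated fluorescence ratio above library mean plus 3 SD, and starting fluorescence ratio within library mean plus 5 SD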;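 further: higher score means more depolarization so channel activation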
# TRPC4 spec 2: second check of whether TRPC6 inhibitors also affect mouse TRPC4 | HEK293 TRPC4/MOR, membrane potential dye fluorescence; channel activated by saturating DAMGO dose | hit rate 42% among 920 | shares compounds with TRPC6 inhibitor | inhibition, % at 10 µM;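 active means compounds whose fluorescence signal differed from control wells by over 3 SD, either direction, in both duplicate plates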
# TRPC4 spec: mouse TRPC4 off-target activity of TRPC6 inhibitors | shares compounds with TRPC6 inhibitor | HEK293 TRPC4/mu-opioid, membrane potential fluorescence | activity change, negative = inhibition, % at 10 µM | hit rate 61% among 920 | AID 2777;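 active means rise or fall in signal beyond 3 SD of buffer-only wells in both replicate plates, either sign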;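 further: integrated kinetic ratio of fluorescence range over baseline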
# HEK293 MPD ctr 2-1: second check of TRPC6 inhibitor effects in parental HEK293 cells; parental HEK293 membrane potential dye fluorescence; maximal acetylcholine challenge after compound addition; shares compounds with TRPC6 inhibitor; signal change vs control, % at 10 µM; AID 2779; hit rate 31% among 920;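 active means membrane potential signal moving either way by over 3 SD of the maximum-effect control, in both duplicate plates, meaning non-specific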
# HEK293 MPD ctr-1: counter-screen for TRPC6 inhibitors: effect in parental HEK293 cells; membrane potential signal change, % at 10 µM; shares compounds with TRPC6 inhibitor; AID 2780; hit rate 60% among 920; parental HEK293 membrane potential dye fluorescence;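 active means membrane potential signal shifting up or down by more than 3 SD of buffer-only wells, on both duplicate plates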
# HEK293 MPD ctr-2: counter-screen for TRPC6 modulators: effect in parental HEK293 cells. membrane potential signal change, % at 10 µM. hit rate 51% among 2,400. shares compounds with TRPC6 inhibitor. membrane potential dye fluorescence;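 active means membrane potential signal moves up or down beyond 5 SD from buffer-only wells, on both duplicate plates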
# HEK293 MPD ctr 2-2: second counter-screen for TRPC6 modulators: effect in parental HEK293 cells; shares compounds with TRPC6 inhibitor; membrane potential dye fluorescence; after compound, maximal acetylcholine stimulation; inhibition, % at 10 µM; hit rate 14% among 2,400;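 active means membrane potential signal drops by more than 5 SD from the mean control signal, in both duplicate plates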;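 further: plate controls were acetylcholine ECmax control wells for no effect and buffer only wells for full effect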
# TRPC4/MOR mod: tests whether TRPC6 modulators also affect mouse TRPC4; shares compounds with TRPC6 inhibitor; HEK293 TRPC4/mu-opioid, membrane potential fluorescence; percent change from control (negative = decrease, positive = increase), % at 10 µM; hit rate 69% among 2,400;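 active means membrane potential signal moved up or down beyond 5 SD of buffer control wells, in both duplicate plates, actives on both sides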;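 further: plate controls were assay buffer wells for no effect and DAMGO maximal-effect wells for full effect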
# TRPC4/MOR inh 2: second check of whether TRPC6 modulators also affect mouse TRPC4; HEK293 TRPC4/mu-opioid, membrane potential dye fluorescence; stimulated with maximal-effect DAMGO; inhibition, % at 10 µM; AID 488928; hit rate 55% among 2,400; shares compounds with TRPC6 inhibitor;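 active means drop in membrane potential signal beyond 5 SD of the control wells in both duplicate plates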;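 further: TRPC4 counter screen for TRPC6 hits run under conditions tuned for TRPC6 not TRPC4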
# TRPC6 block conf: confirmation of mouse TRPC6 inhibitors; HEK293-TRPC6, membrane potential dye, ACh-evoked depolarization; shares compounds with TRPC6 inhibitor; hit rate 43% among 3,300; inhibition, % at 10 µM; AID 488960;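 active means fluorescence ratio falls more than 5 SD below the full-stimulation control mean, in both duplicate runs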;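 further: integrated fluorescence ratio of peak minus minimum over baseline after agonist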
# TRPC6 act confirm: mouse TRPC6 activator confirmation; shares compounds with TRPC6 inhibitor; HEK293-TRPC6 membrane potential dye fluorescence, FDSS; activation, % at 10 µM; hit rate 11% among 2,800; AID 488961;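 active means ratio signal rise beyond 5 SD above unstimulated control wells' mean, seen in both duplicate runs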;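 further: plate controls were buffer EC0 wells for no effect and acetylcholine ECmax response for full effect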
# * hit, by the source's call; i = inactive; x = no result shown.
SMILES,TRPC4 PAM,TRPC4 agonist,TRPC4 block,TRPC6 inhibitor,TRPC6 act,HEK293 MPD ctr-2,HEK293 MPD ctr 2-2,TRPC4/MOR mod,TRPC4/MOR inh 2,TRPC6 block conf,TRPC6 act confirm,others
CN(C)c1cc[n+](CC(=O)c2ccc(-c3ccccc3)cc2)cc1,i,i,i,-7.7*,i,x,x,x,x,i,x,TRPC4 spec 2=i;TRPC4 spec=-0.5%*;HEK293 MPD ctr 2-1=47%*;HEK293 MPD ctr-1=3.3%*
COC(=O)c1ccc(-n2nnnc2SCC(=O)Nc2ccccc2F)cc1,i,i,i,i,i,x,x,x,x,x,x,
CC(C)c1cc(=O)oc2c3c4c(cc12)CCCN4CCC3,i,i,i,-5.2*,i,640%*,i,-127%*,39%*,i,i,
Cc1cccc(OCc2nnc(SCc3cc(=O)n4cc(Br)ccc4n3)o2)c1,i,i,i,-8*,i,x,x,x,x,i,i,TRPC4 spec 2=i;TRPC4 spec=0.1%*;HEK293 MPD ctr 2-1=i;HEK293 MPD ctr-1=0.6%*
Cc1ccc(Cl)cc1NC(=O)CC(O)(C(F)(F)F)C(F)(F)F,i,i,i,-8.1*,i,x,x,x,x,110%*,x,TRPC4 spec 2=58%*;TRPC4 spec=41%*;HEK293 MPD ctr 2-1=-77%*;HEK293 MPD ctr-1=28%*
Cc1ccccc1C(=O)Nc1ccc2c(C#N)c3nc4ccccc4nc3n2c1,i,i,i,-5.8*,i,i,i,-10%*,i,i,i,
Cc1ccc(-c2nc(C(=O)NCCCN3CCOCC3)cc3c2[nH]c2ccccc23)cc1,i,i,i,-6.6*,i,x,x,x,x,i,i,TRPC4 spec 2=58%*;TRPC4 spec=-16%*;HEK293 MPD ctr 2-1=i;HEK293 MPD ctr-1=-166%*
CCC1CCCCN1C(=O)CSc1nnc(-c2cccs2)o1 (stereo not given),i,i,i,i,i,x,x,x,x,x,x,
Cc1c(Cl)cccc1NC(=O)CCN1CCC(C(N)=O)CC1,i,i,i,i,i,x,x,x,x,x,x,
CC(=O)c1cccc(OCc2cc(C(=O)NCCC3=CCCCC3)no2)c1,i,i,i,i,i,x,x,x,x,x,x,
N#CC1=C(N)Oc2cc(N)ccc2C1c1ccc(Cl)cc1 (stereo not given),i,i,i,i,12*,i,i,i,i,i,i,
Cc1nc2ccccc2n1CC(O)COc1ccc(Br)cc1 (stereo not given),i,i,i,i,i,x,x,x,x,x,x,
CN(C)CCCN1C(=O)c2cccc3c(Br)ccc(c23)C1=O,i,i,i,-9.6*,i,i,87%*,-32%*,80%*,80%*,i,
CC1(C)c2[nH]c3ccccc3c2C[C@H]2C(=O)N(Cc3ccc(F)cc3)C(=O)N21,i,i,i,-5.5*,i,i,i,-9.0%*,i,i,i,
O=C(c1cccc(C(F)(F)F)c1)N1CCN(C2CCCCC2)CC1,i,i,i,-5.6*,i,i,i,11%*,i,40%*,x,
Cc1ccc(-c2nn(-c3cc(N4CCNCC4)ccc3[N+](=O)[O-])c(=O)c3ccccc23)cc1,i,i,i,-9.6*,i,x,x,x,x,i,i,TRPC4 spec 2=51%*;TRPC4 spec=-11%*;HEK293 MPD ctr 2-1=i;HEK293 MPD ctr-1=i
O=C(CCC(=O)NNc1nc2ccccc2c2nc(-c3ccccc3)nn12)NCCCN1CCOCC1,i,i,i,i,i,x,x,x,x,x,x,
Cc1ccc2c(c1)CCCN2C(=O)NC1CCCCC1,i,i,i,-6.9*,i,x,x,x,x,i,i,TRPC4 spec 2=i;TRPC4 spec=i;HEK293 MPD ctr 2-1=i;HEK293 MPD ctr-1=i
Cc1ccc(-c2cc(C(=O)Nc3cc(C)on3)c3ccccc3n2)cc1,i,i,i,i,i,x,x,x,x,x,x,
COc1ccc(C2=NN(c3ccccc3)C(=O)/C2=C\c2ccc(O)c(OC)c2)cc1,i,i,i,-6.8*,i,x,x,x,x,i,i,TRPC4 spec 2=i;TRPC4 spec=i;HEK293 MPD ctr 2-1=i;HEK293 MPD ctr-1=i
COc1cccc(/C=C/C(=O)OCC(=O)Nc2cccc(S(=O)(=O)N3CCOCC3)c2)c1OC,i,i,i,i,i,x,x,x,x,x,x,
O=C(NCc1ccccn1)C(F)(F)C(F)(F)C(=O)NCc1ccccn1,i,i,i,i,i,x,x,x,x,x,x,
CCN(C1CCCCC1)S(=O)(=O)c1ccc(S(=O)(=O)N2CCN(CCC#N)CC2)cc1,i,i,i,-5.5*,i,i,i,10%*,i,38%*,i,
CN1CCN(/N=C/c2ccc(N(C)c3ccccc3)cc2)CC1,i,i,i,-7.1*,i,i,i,-12%*,56%*,63%*,i,
CC(C)CN=c1cc(-c2ccccc2)oc2ccc(Cl)cc12,i,i,i,-7.4*,i,x,x,x,x,i,i,TRPC4 spec 2=76%*;TRPC4 spec=-14%*;HEK293 MPD ctr 2-1=i;HEK293 MPD ctr-1=-268%*
CCCC(C(=O)NC1CCCC1)N(Cc1ccccc1Cl)C(=O)c1snc(C(N)=O)c1N (stereo not given),i,i,i,i,i,x,x,x,x,x,x,
CCOC(=O)c1oc2ccccc2c1CN1CCN(C)CC1,i,i,i,i,i,x,x,x,x,x,x,
